The source made the active and inactive calls. No cut-off for these calls is given here.
Key:
Cholinesterase [1] = target: Cholinesterase (Equus caballus, UniProt P81908); experiment: Inhibition of equine serum BChE using butyrylthiocholine iodide as substrate preincubated for 5 mins followed by substrate addition and measured after 2 mins by DTNB-reagent based Ellman's method
HepG2 = experiment: Cytotoxicity against human HepG2 cells assessed as survival rate at 100 uM incubated for 24 hrs by MTT assay; type: functional
How it was run: (§1)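 Cells seeded at 1 × 10⁴/well in DMEM with 10% FBS and left overnight, then given compound (DMSO stock diluted in DMEM) for 24 h at 37 °C. MTT added for 4 h, formazan dissolved in DMSO, absorbance read at 492 nm. Viability taken as OD treated/OD DMEM × 100%; IC50 from three independent experiments, mean SD.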

[2] = Acute toxicity in ICR mouse assessed as abnormal behaviour at 1 g/kg, ig administered […]; conditions: in vivo, po, 1000 mg/kg
How it was run: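 Single dose of 1 g/kg given intragastrically on day 1 to overnight-fasted mice (15−18 g), suspended in 5% DMSO, 40% PEG 400, 55% saline. Male and female groups (n = 9), with vehicle controls. Death, daily behaviour and body mass followed over the next 2 weeks.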

[3] = Effective permeability of the compound in pH 7.4 PBS/EtOH (70:30) at 100 ug/ml incubated for 18 hrs by PAMPA-BBB assay; type: ADME; conditions: dose 100 µg/ml, read-out: Peff
How it was run: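 PAMPA-BBB with porcine brain lipid in dodecane (20 mg/mL) on PVDF filter. Donor holds compound at 100 μg/mL final (from 5 mg/mL DMSO stock) in PBS pH 7.4/EtOH 70:30; acceptor holds the same buffer. Incubated 18 h at 25 °C; donor and acceptor concentrations by UV at five wavelengths. Four wells, at least three runs, nine permeability standards; mean ± SD.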

[4] = Acute toxicity in ICR mouse assessed as animal death at […]; conditions: in vivo, po, 1000 mg/kg, 336 h
[5] = Hepatotoxicity in ICR mouse assessed as change in aspartate aminotransferase activity at 1 g/kg, ig administered daily for 14 days measured upto 36 hrs post-administration; type: toxicity; conditions: in vivo, po, 1000 mg/kg, 336 h, time 14 day
How it was run: (§2)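 Heparinized serum from ICR mice taken at 8, 22 and 36 h after oral compound or saline control; AST and ALT activities measured.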

[6] = Hepatotoxicity in ICR mouse assessed as change in alanine aminotransferase activity at 1 g/kg, ig administered daily for 14 days measured upto 36 hrs post-administration; type: toxicity; conditions: in vivo, po, 1000 mg/kg, 336 h, time 14 day; how it was run: as §2
Mus musculus [7] = experiment: Anti-alzheimer activity in amyloid beta(1 to 42)-induced ICR mouse model of cognitive impairment assessed as enhanced alternation performance by measuring total number of arm entries at 15 mg/kg, ig administered at days 2 to 14 and measured on day 15 by Y-maze test; type: functional
How it was run: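 Oligomerized Aβ1-42 (10 μg per mouse, icv) given on day 1; saline icv for sham. Dosing 15 mg/kg ig on days 2−14 (donepezil as positive control), n = 8. Spontaneous alternation read on day 15 in a three-arm grey PVC Y maze, arms at 120°. Mean SD.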

Mus musculus [8] = experiment: Antialzheimer activity in ICR mouse assessed as reduction in scopolamine-induced cognitive impairment at 30 mg/kg, ig administered for 10 consecutive days by Morris water maze test; type: functional, organism-based; conditions: time 10.0 day
How it was run: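 Male ICR mice (8−10 weeks, 18−20 g), n = 8 per group. Compound at 15 or 30 mg/kg intragastric in DMSO/saline (10:90), given 30 min before scopolamine 3 mg/kg i.p., for 10 consecutive days; tacrine 15 mg/kg as reference. Morris water maze: 5 days of training, probe trial on day 6 with platform removed. Escape latency and trajectory recorded; mean ± SD.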

BV-2 = experiment: Cytotoxicity against mouse BV-2 cells assessed as survival rate at 100 uM incubated for 24 hrs by MTT assay; type: functional; how it was run: as §1
[9] = Hepatotoxicity in ICR mouse assessed as morphological changes in liver at 1 g/kg, ig administered daily for 14 days analysed after 22 hrs post-administration by hematoxylin and eosin staining based analysis; type: toxicity, tissue-based; conditions: in vivo, po, 1000 mg/kg, 336 h, time 14 day
How it was run: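 Liver from male mice taken 22 h after compound or vehicle; hematoxylin−eosin staining, viewed at ×100.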

Mus musculus [10] = experiment: Anti-alzheimer activity in amyloid beta(1 to 42)-induced ICR mouse model of cognitive impairment assessed as reduction in escape latency time at 15 mg/kg, ig administered at days 2 to 14 by Morris water maze test; type: functional
How it was run: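 Mouse model by icv oligomerized Aβ1-42 (10 μg/mouse, aggregated 24 h at 37 °C in saline) on day 1; 15 mg/kg ig on days 2−14, n = 8. Morris water maze training on days 9−13, probe trial day 14, escape latency and track recorded. Mean SD.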

L02 = experiment: Cytotoxicity against human L02 cells assessed as survival rate at 100 uM incubated for 24 hrs by MTT assay; type: functional; how it was run: as §1
Mus musculus [11] = experiment: Anti-alzheimer activity in amyloid beta(1 to 42)-induced ICR mouse model of cognitive impairment assessed as simplification of trajectories at 15 mg/kg, ig administered at days 2 to 14 by Morris water maze test; type: functional, organism-based
How it was run: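 ICR mice, n = 8 per group. Aggregated Aβ1-42 (5 mM DMSO stock incubated 24 h at 37 °C in saline at 2 mg/mL) given 10 μg per mouse icv on day 1; saline icv for sham. Compound 15 mg/kg intragastric on days 2−14; donepezil reference. Morris water maze training days 9−13, probe trial day 14; tracks recorded; mean ± SD.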

SH-SY5Y = experiment: Cytotoxicity against human SH-SY5Y cells assessed as survival rate at 100 uM incubated for 24 hrs by MTT assay; type: functional; how it was run: as §1
[12] = Metabolic stability in human liver microsomes assessed as intrinsic clearance at 1 uM measured upto 45 mins in presence of NADPH by LC/MS/MS analysis; type: ADME, Microsome; conditions: read-out: CLH
How it was run: (§3)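 Human liver microsomes 0.5 mg/mL, compound 1 μM final, NADPH 2 mM, at 37 °C. Reactions stopped at 0, 5, 15, 30 and 45 min with acetonitrile containing imipramine internal standard. LC/MS/MS quantitation relative to 0 min; initial rates used for t1/2 and intrinsic clearance; ketanserin as assay control. Mean of two independent experiments.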

[13] = Metabolic stability in human liver microsomes assessed as half life at 1 uM measured upto 45 mins in presence of NADPH by LC/MS/MS analysis; type: ADME, Microsome; how it was run: as §3
[14] = Toxicity in ICR mouse assessed as increase in body weight administered for 14 days and measured daily; conditions: in vivo, 15 mg/kg, 336 h
PC-12 = experiment: Cytotoxicity against rat PC-12 cells assessed as survival rate at 10 uM incubated for 24 hrs by MTT assay; type: functional; how it was run: as §1
Cholinesterase [15] = target: Cholinesterase (Homo sapiens, UniProt P06276); experiment: Inhibition of human serum BChE using butyrylthiocholine iodide as substrate preincubated for 20 mins followed by substrate addition and measured after 2 mins by DTNB-reagent based Ellman's method
Chain of Cholinesterase (Homo sapiens, UniProt P06276) (P06276 whole entry): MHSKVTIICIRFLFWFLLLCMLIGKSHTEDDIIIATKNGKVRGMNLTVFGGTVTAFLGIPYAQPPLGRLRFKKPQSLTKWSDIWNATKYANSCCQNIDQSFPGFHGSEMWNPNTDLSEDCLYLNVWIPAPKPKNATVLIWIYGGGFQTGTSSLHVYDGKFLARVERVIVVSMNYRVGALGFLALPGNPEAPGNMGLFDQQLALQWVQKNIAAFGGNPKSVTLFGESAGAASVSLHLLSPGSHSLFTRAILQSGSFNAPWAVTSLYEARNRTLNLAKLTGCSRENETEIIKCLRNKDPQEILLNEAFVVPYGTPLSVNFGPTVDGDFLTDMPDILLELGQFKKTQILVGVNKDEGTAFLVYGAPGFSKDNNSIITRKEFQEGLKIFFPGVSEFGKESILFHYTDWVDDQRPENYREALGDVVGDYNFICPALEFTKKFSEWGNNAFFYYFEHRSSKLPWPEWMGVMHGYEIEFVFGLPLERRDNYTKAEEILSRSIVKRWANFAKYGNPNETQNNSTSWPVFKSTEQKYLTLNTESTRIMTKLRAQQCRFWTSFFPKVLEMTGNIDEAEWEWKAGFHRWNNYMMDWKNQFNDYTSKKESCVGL
How it was run: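 hBChE at 0.015 units/mL with DTNB in phosphate buffer pH 8.0, preincubated 20 min at room temperature with at least six concentrations (10⁻⁴−10⁻⁹). Butyrylthiocholine iodide (0.075 M solution) added; A412 read after 2 min at 25 °C. IC50 from % activity vs log concentration; triplicates in at least three runs.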

[16] = target: Cholinesterase (Equus caballus) (UniProt P81908); experiment: Inhibition of equine serum BChE at 10 uM using butyrylthiocholine iodide as substrate preincubated for 5 mins followed by substrate addition and measured after 2 mins by DTNB-reagent based Ellman's method relative to control; conditions: time 7.0 min
Chain of Cholinesterase (Equus caballus) (P81908 whole entry): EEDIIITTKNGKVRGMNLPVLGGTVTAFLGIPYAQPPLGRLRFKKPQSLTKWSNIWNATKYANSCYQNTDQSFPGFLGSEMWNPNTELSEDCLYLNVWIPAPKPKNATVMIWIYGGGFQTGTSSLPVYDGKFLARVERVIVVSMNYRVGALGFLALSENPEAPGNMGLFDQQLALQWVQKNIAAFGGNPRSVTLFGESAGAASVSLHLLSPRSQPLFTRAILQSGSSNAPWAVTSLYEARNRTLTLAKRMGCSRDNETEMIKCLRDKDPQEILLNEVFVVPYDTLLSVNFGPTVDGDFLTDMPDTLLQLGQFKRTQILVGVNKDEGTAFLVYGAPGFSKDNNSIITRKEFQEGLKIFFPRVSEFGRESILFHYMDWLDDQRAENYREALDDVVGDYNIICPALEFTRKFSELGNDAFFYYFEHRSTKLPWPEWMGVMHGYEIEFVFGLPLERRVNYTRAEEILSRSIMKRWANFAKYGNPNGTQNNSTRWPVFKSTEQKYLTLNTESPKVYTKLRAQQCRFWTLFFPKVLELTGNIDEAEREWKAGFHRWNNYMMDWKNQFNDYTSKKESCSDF
How it was run: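 Ellman method with equine BChE at 2.5 units/mL in pH 8.0 phosphate buffer with DTNB. Preincubation 5 min at room temperature, then butyrylthiocholine iodide (0.075 M solution) added; absorbance at 412 nm after 2 min. Ethanol sample gives 100% activity. Triplicates, at least three runs.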

Chain of Cholinesterase (Equus caballus, UniProt P81908) (P81908 whole entry): as above

## Nc1nonc1-c1nc2ccccc2n1CC(=O)Nc1ccc2ccccc2n1
Cholinesterase [1]
  IC50: 507 nM

## Cc1cccc(NC(=O)Cn2c(-c3nonc3N)nc3ccccc32)c1C
Cholinesterase [1]
  IC50: 326 nM

## Nc1nonc1-c1nc2ccccc2n1CC(=O)Nc1ccc(Br)c2ccccc12
HepG2
  Activity: 73.24%
[2]
  Activity: Non-Toxic
[3]
  Papp at 18 h, 100 ug/ml: 11.7 ×10⁻⁶ cm/s
[4]
  Activity: Non-Toxic
[5]
  Activity: Non-Toxic
[6]
  Activity: Non-Toxic
Cholinesterase [1]
  IC50: 6 nM
Mus musculus [7]
  Activity: Active
Mus musculus [8]
  Activity: Active
BV-2
  Activity: 55.66%
[9]
  Activity: Non-Toxic
Mus musculus [10]
  Activity: Active
L02
  Activity: 86.55%
Mus musculus [11]
  Activity: Active
SH-SY5Y
  Activity: 62.37%
[12]
  CLint scaled at 1 µM: 54 mL/min/kg
[13]
  half-life at 1 µM: 32.2 min
[14]
  Activity: Toxic
PC-12
  Activity: 52.21%
Cholinesterase [15]
  IC50: 32 nM

## Nc1nonc1-c1nc2ccccc2n1CC(=O)Nc1cccc2ncccc12
Cholinesterase [1]
  IC50: 920 nM

## Nc1nonc1-c1nc2ccccc2n1CC(=O)Nc1ccc(Cl)cc1
[16]
  inhibition: < 50%

## Nc1nonc1-c1nc2ccccc2n1CC(=O)Nc1ccc2ccccc2c1
Cholinesterase [1]
  IC50: 352000 nM

## Cc1ccc(NC(=O)Cn2c(-c3nonc3N)nc3ccccc32)cc1
Cholinesterase [1]
  IC50: 10300 nM

## Nc1nonc1-c1nc2ccccc2n1CC(=O)Nc1cccc(Br)c1
Cholinesterase [1]
  IC50: 83 nM
Cholinesterase [15]
  IC50: 212 nM

## Nc1nonc1-c1nc2ccccc2n1CC(=O)Nc1ccc(-c2ccccc2)cc1
[16]
  inhibition: < 50%

## Nc1nonc1-c1nc2ccccc2n1CC(=O)Nc1ccccc1
Cholinesterase [1]
  IC50: 2960 nM

## Nc1nonc1-c1nc2ccccc2n1CC(=O)Nc1ccccc1F
Cholinesterase [1]
  IC50: 124 nM

## Nc1nonc1-c1nc2ccccc2n1CC(=O)Nc1ccc(Br)cc1
[16]
  inhibition: < 50%

## COc1ccc(NC(=O)Cn2c(-c3nonc3N)nc3ccccc32)cc1
[16]
  inhibition: < 50%

## COc1cccc(NC(=O)Cn2c(-c3nonc3N)nc3ccccc32)c1
Cholinesterase [1]
  IC50: 1710 nM

## Cc1cccc(NC(=O)Cn2c(-c3nonc3N)nc3ccccc32)c1
Cholinesterase [1]
  IC50: 236 nM

## CC(=O)Nc1ccc(NC(=O)Cn2c(-c3nonc3N)nc3ccccc32)cc1
Cholinesterase [1]
  IC50: 6540 nM

## CC(=O)c1cccc(NC(=O)Cn2c(-c3nonc3N)nc3ccccc32)c1
Cholinesterase [1]
  IC50: 191 nM

## Cc1cc2nc(-c3nonc3N)n(CC(=O)Nc3cnc4ccccc4c3)c2cc1C
Cholinesterase [1]
  IC50: 28500 nM

## Cc1cc2nc(-c3nonc3N)n(CC(=O)Nc3ccc4ncccc4c3)c2cc1C
Cholinesterase [1]
  IC50: 11300 nM

## Nc1nonc1-c1nc2ccccc2n1CCCCC(=O)Nc1ccc2ncccc2c1
[16]
  inhibition: < 50%

## CC(=O)Nc1cccc(NC(=O)Cn2c(-c3nonc3N)nc3ccccc32)c1
Cholinesterase [1]
  IC50: 1130 nM

## Nc1nonc1-c1nc2ccccc2n1CC(=O)Nc1ccc2ncccc2c1
Cholinesterase [1]
  IC50: 705 nM

## O=C(Cn1c(-c2ccoc2)nc2ccccc21)Nc1ccc2ncccc2c1
[16]
  inhibition: < 50%

## COc1cc(NC(=O)Cn2c(-c3nonc3N)nc3ccccc32)cc(OC)c1OC
Cholinesterase [1]
  IC50: 6640 nM

## Nc1nonc1-c1nc2ccccc2n1CC(=O)Nc1ccnc2ccccc12
Cholinesterase [1]
  IC50: 51 nM
Cholinesterase [15]
  IC50: 212 nM

## Cc1cc2nc(-c3nonc3N)n(CC(=O)Nc3cccc4ccccc34)c2cc1C
Cholinesterase [1]
  IC50: 108 nM

## Nc1nonc1-c1nc2ccccc2n1CC(=O)Nc1cccc(F)c1F
Cholinesterase [1]
  IC50: 270 nM

## Nc1ccccc1-c1nc2ccccc2n1CC(=O)Nc1ccc2ncccc2c1
[16]
  inhibition: < 50%

## COC(=O)c1cccc(NC(=O)Cn2c(-c3nonc3N)nc3ccccc32)c1
Cholinesterase [1]
  IC50: 27 nM
Cholinesterase [15]
  IC50: 180 nM

## Nc1nonc1-c1nc2ccccc2n1CC(=O)Nc1ccc([N+](=O)[O-])cc1
Cholinesterase [1]
  IC50: 30 nM
Cholinesterase [15]
  IC50: 80 nM

## COc1cc2c(cc1OC)C(=O)C(CC1CCN(Cc3ccccc3)CC1)C2 (configuration not stated) [DONEPEZIL]
[14]
  Activity: Toxic

## Nc1nonc1-c1nc2ccccc2n1CC(=O)Nc1ccccc1Cl
Cholinesterase [1]
  IC50: 2730 nM

## COC(=O)c1ccc(NC(=O)Cn2c(-c3nonc3N)nc3ccccc32)cc1
Cholinesterase [1]
  IC50: 5380 nM

## Nc1nonc1-c1nc2ccccc2n1CCC(=O)Nc1ccc2ncccc2c1
Cholinesterase [1]
  IC50: 253 nM

## Nc1nonc1-c1nc2ccccc2n1CC(=O)Nc1ccc2c(c1)OCO2
Cholinesterase [1]
  IC50: 2210 nM

## Nc1ccc(NC(=O)Cn2c(-c3nonc3N)nc3ccccc32)cc1
[16]
  inhibition: < 50%

## Nc1nonc1-c1nc2ccccc2n1CC(=O)Nc1cccc(Cl)c1
Cholinesterase [1]
  IC50: 33 nM
Cholinesterase [15]
  IC50: 128 nM

## O=C(Cn1c(-c2ccccc2[N+](=O)[O-])nc2ccccc21)Nc1ccc2ncccc2c1
[16]
  inhibition: < 50%

## CC(=O)c1ccc(NC(=O)Cn2c(-c3nonc3N)nc3ccccc32)cc1
Cholinesterase [1]
  IC50: 2270 nM

## O=C(Cn1c(-c2ccccc2)nc2ccccc21)Nc1ccc2ncccc2c1
[16]
  inhibition: < 50%

## N#Cc1cccc(NC(=O)Cn2c(-c3nonc3N)nc3ccccc32)c1
Cholinesterase [1]
  IC50: 51 nM
Cholinesterase [15]
  IC50: 250 nM

## Nc1nonc1-c1nc2ccccc2n1CC(=O)Nc1cccc(F)c1
Cholinesterase [1]
  IC50: 1040 nM

Source: ChEMBL document CHEMBL5038583, “Highly Potent and Selective Butyrylcholinesterase Inhibitors for Cognitive Improvement and Neuroprotection” (J Med Chem, 2021)
